ChEMBL document CHEMBL4376884, “Toward a Rational Design of Polyamine-Based Zinc-Chelating Agents for Cancer Therapies” (J Med Chem, 2020)
Activity calls are given as the source filed them. The rule behind the calls is not given here.

Columns and labels:
Homo sapiens [1] = species: Homo sapiens; assay: Antiproliferative activity against human JMV2 cells assessed as reduction in cell viability at 10 uM incubated for 48 hrs by cell titer-glo assay; type: functional, cell-based
In short: (§1)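 Cells plated and treated 24 h later with 10 µM compound for 48 h; viable cells quantified by CellTiter-Glo ATP luminescence. Expressed as percentage of viable cells relative to untreated; mean ± SD of three independent experiments, each in triplicate.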

Homo sapiens [2] = species: Homo sapiens; assay: Antiproliferative activity against human SKMG3 cells assessed as reduction in cell viability at 10 uM incubated for 48 hrs by cell titer-glo assay; type: functional, cell-based; in short: as §1
MCF7 [3] = assay: Antiproliferative activity against human MCF7 cells assessed as reduction in cell viability at 10 uM incubated for 48 hrs by cell titer-glo assay; type: functional, cell-based; in short: as §1
LN-229 [4] = assay: Induction of cell morphological changes in human LN229 cells assessed as cell rounding at 10 uM incubated for 24 to 48 hrs by phase contrast microscopy; type: functional, cell-based
In short: (§2)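 LN229 and PC3 cells exposed to 10 µM compound for the indicated time-points, then imaged live by phase-contrast microscopy for morphology.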

PC-3 [5] = assay: Induction of cell morphological changes in human PC3 cells assessed as cell rounding at 10 uM incubated for 24 to 48 hrs by phase contrast microscopy; type: functional, cell-based; in short: as §2
Jurkat = assay: Antiproliferative activity against human Jurkat cells assessed as reduction in cell viability incubated for 48 hrs by cell titer-glo assay; type: functional, cell-based
In short: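 Dose-response: cells plated, treated 24 h later for 48 h, then ATP measured by CellTiter-Glo luminescence. IC50 given as mean ± SD from three independent experiments, each in triplicate. Fibroblasts came from individuals. Cells were kept in RPMI or DMEM with 10% heat-inactivated FBS and penicillin/streptomycin at 37 °C, 5% CO2.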

LN-229 [6] = assay: Cell cycle arrest in human LN229 cells assessed as cell accumulation at G1 phase at 10 uM incubated for 24 hrs by propidium iodide staining based flow cytometry analysis relative to control; type: functional
LN-229 [7] = assay: Cell cycle arrest in human LN229 cells assessed as cell accumulation at S phase at 10 uM incubated for 24 hrs by propidium iodide staining based flow cytometry analysis relative to control; type: functional
PC-3 [8] = assay: Cell cycle arrest in human PC3 cells assessed as cell accumulation at S phase at 10 uM incubated for 48 hrs by propidium iodide staining based flow cytometry analysis relative to control; type: functional
PC-3 [9] = assay: Cell cycle arrest in human PC3 cells assessed as cell accumulation at G2/M phase at 10 uM incubated for 48 hrs by propidium iodide staining based flow cytometry analysis relative to control; type: functional
LN-229 [10] = assay: Induction of cellular senescence in human LN229 cells assessed as flattened cells at 10 uM incubated for 24 hrs by phase contrast microscopy; type: functional, cell-based
In short: (§3)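 LN229 and PC3 cells, 12×10^4 per well in 6-well plates, treated with 10 µM compound for 24 h. Senescence-associated β-gal staining: fixed in 2% formaldehyde/0.2% glutaraldehyde for 10 min at RT, stained with 1 mg/mL X-gal at 37 °C for 24 h without CO2. Blue cells counted in at least 10 fields at 10x and given as percent of total; four independent experiments. Morphology viewed by phase contrast at ×100.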

LN-229 [11] = assay: Induction of cellular senescence in human LN229 cells assessed as larger volume of cell at 10 uM incubated for 24 hrs by phase contrast microscopy; type: functional, cell-based; in short: as §3
LN-229 [12] = assay: Induction of cellular senescence in human LN229 cells assessed as increase in nuclear size at 10 uM incubated for 24 hrs by phase contrast microscopy; type: functional, cell-based; in short: as §3
MCF7 [13] = assay: Induction of apoptosis in human MCF7 cells assessed as increase in caspase-3/7 activation at 10 uM incubated for 48 hrs by luminometric caspase-glo 3/7 assay; type: functional, cell-based
In short: (§4)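 Cells in RPMI or DMEM with 10% heat-inactivated FBS and penicillin/streptomycin, 37 °C, 5% CO2, treated with 10 µM compound for 48 h. Caspase-3 and caspase-7 activity read by luminescent Caspase-Glo 3/7 assay, reported as fold induction over untreated cells; mean ± SD of three independent experiments, each in triplicate.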

Homo sapiens [14] = species: Homo sapiens; assay: Induction of apoptosis in human JMV2 cells assessed as increase in caspase-3/7 activation at 10 uM incubated for 48 hrs by luminometric caspase-glo 3/7 assay; type: functional, cell-based; in short: as §4
PC-3 [15] = assay: Induction of apoptosis in human PC3 cells assessed as late apoptotic cells at 10 uM incubated for 24 hrs by annexin V-FITC and propidium iodide staining based flow cytometry analysis (reference value: 0.52 %); type: functional
PC-3 [16] = assay: Induction of apoptosis in human PC3 cells assessed as necrotic cells at 10 uM incubated for 72 hrs by annexin V-FITC and propidium iodide staining based flow cytometry analysis (reference value: 0.30 %); type: functional
DNA = assay: Induction of DNA damage in human LN229 cells assessed as gammaH2AX phosphorylation at Ser139 residue at 10 uM incubated for 4 hrs by Flow cytometry analysis; type: cell-based
In short: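 Z-138 and LN229 cells treated 4 h with 10 µM compound or 1 µM doxorubicin. Fixed in 3.7% formaldehyde on ice, permeabilized with 0.2% Triton X, stained with rabbit anti-pS139 H2A.X (1:400) and Alexa 555 secondary, then analysed by flow cytometry. Fold γH2AX fluorescence versus untreated; mean ± SD of three experiments.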

LN-229 [17] = assay: Inhibition of colony formation in human LN229 cells at 10 uM incubated for 4 hrs by crystal violet staining based colony counting method; type: functional, cell-based
In short: (§5)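 LN229 and PC3 cells treated for 4 h with compound (10 µM) or with etoposide (30 µM positive control), washed, trypsinized and replated at 3000 cells per 60-mm plate. Colonies grown 7–10 days, fixed and stained with 0.5% crystal violet in 70% ethanol, and counted. Reported as percent of control; four independent experiments, each in duplicate.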

PC-3 [18] = assay: Inhibition of colony formation in human PC3 cells at 10 uM incubated for 4 hrs by crystal violet staining based colony counting method; type: functional, cell-based; in short: as §5
LN-229 [19] = assay: Antiproliferative activity against human LN229 cells assessed as reduction in cell viability at 10 uM incubated for 48 hrs in presence of Fe2+ ion by MTT assay; type: functional, cell-based
In short: (§6)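 LN229 and PC3 cells plated, then 24 h later given 10 µM compound with or without 15 µM ZnCl2, CuCl2, FeCl2 or FeCl3 for 48 h. Medium replaced, MTT (12 mM solution) added for 4 h, formazan dissolved in DMSO, absorbance read at 540 nm. Percent viable versus untreated; mean ± SD of three experiments in triplicate.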

LN-229 [20] = assay: Antiproliferative activity against human LN229 cells assessed as reduction in cell viability at 10 uM incubated for 48 hrs in presence of Fe3+ ion by MTT assay; type: functional, cell-based; in short: as §6
PC-3 [21] = assay: Antiproliferative activity against human PC3 cells assessed as reduction in cell viability at 10 uM incubated for 48 hrs in presence of Cu2+ ion by MTT assay; type: functional, cell-based; in short: as §6
LN-229 [22] = assay: Metal chelating activity in human LN229 cells assessed as decrease in intracellular concentration of labile zinc ions by measuring reduction in zinquin-Zn2+ complex formation incubated for 12 hrs followed by incubation with fluorophore-zinquin for 30 mins by spectrofluorometric analysis; type: cell-based
In short: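 LN229 cells were treated 12 h, trypsinized, pelleted and checked by Trypan Blue. Then 6x10⁶ cells in 1 mL PBS were loaded with Zinquin 25 μM for 30 min at 37 °C in the dark. Fluorescence was read at ex 370/em 475 nm with a 400–600 nm scan, normalized to cell number, untreated set to 100; four independent experiments.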

IC50 (Jurkat) | SMILES | Activity (Homo sapiens [1]) | Activity (Homo sapiens [2]) | Activity (MCF7 [3]) | Activity (LN-229 [4]) | Activity (PC-3 [5]) | Activity (LN-229 [6]) | Activity (LN-229 [7]) | Activity (PC-3 [8]) | Activity (PC-3 [9]) | Activity (LN-229 [10]) | Activity (LN-229 [11]) | Activity (LN-229 [12]) | Activity (MCF7 [13]) | Activity (Homo sapiens [14]) | Activity (PC-3 [15]) | Activity (PC-3 [16]) | Activity (DNA) | inhibition (LN-229 [17]) | inhibition (PC-3 [18]) | further results
1990 nM | CN(CCNCc1ccccn1)CCNCc1ccccn1 | Active | Active | Active | Active | Active | 62.1% | 15.6% | 7.2% | 16% | Active | Active | Active | Active | Active | 2.13% | 3.5% | inactive | inactive | inactive | Activity (LN-229 [19]): Active; Activity (LN-229 [20]): Active; Activity (PC-3 [21]): inactive; Activity (LN-229 [22]): Dose-dependent effect
3170 nM | c1ccc(CNCCN(CCNCc2ccccn2)Cc2ccc3ccccc3c2)nc1 | Active | Active | Active | Active | Active | 63.1% | 14.8% | 7.7% | 14.1% | Active | Active | Active | Active | Active | 2.17% | 2.32% | inactive | inactive | inactive | Activity (LN-229 [19]): Active; Activity (LN-229 [20]): Active; Activity (PC-3 [21]): inactive; Activity (LN-229 [22]): Dose-dependent effect
